# APOBEC3G inh – APOBEC3G DNA deaminase inhibitors, primary screen, biochemical, fluorescence, single-stranded DNA substrate, uHTS; recombinant A3G, ssDNA deamination FAM/TAMRA fluorescence; inhibition, % at 20 µM; 0.28% of 330,000 active; AID 493012, 2011;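 active = inhibition of at least 40% at 20 µM, with no more than 30% in the related APOBEC3A deaminase screen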;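 also: plate controls were DMSO wells with A3G for no effect and wells lacking A3G enzyme for full effect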
# HCV core dimer – inhibitors of HCV core protein dimerization, primary screen, biochemical, TR-FRET, high-throughput | AID 1899, 2009 | TR-FRET GST/Flag-core106 dimerization, 1536-well | 0.33% of 300,000 active | inhibition, % at 5 µM;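 active = inhibition above the mean of all tested compounds plus 3 SD, set per screening campaign, cut at about 45% in these data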
#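 Assay system: Tagged HCV core106 pair (GST and Flag) | Buffer or medium: KF-containing HEPES buffer, pH 7.45, DTT, CHAPS, BSA | Also added: Eu donor and XL665 acceptor anti-tag antibodies | Dosing: One concentration, 5 µM, in 0.5% DMSO | Timing: 4 h at 22.5 °C | Technique: TR-FRET 671 and 617 nm emission | Repeats: Singlicate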
# NS3 helicase inh – inhibitors of HCV NS3 helicase, primary screen, biochemical, Cy5 molecular beacon fluorescence; Hepatitis C virus NS3 helicase; NS3 helicase DNA unwinding; inhibition, % at 10.9 µM; 0.56% of 290,000 active; AID 1800, 2009;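 active = inhibition above the mean of all tested compounds plus 3 SD, set per campaign, cut at about 35% in these data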;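 also: 0% = DMSO wells and 100% = thioflavine S control wells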
#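 assay system = NS3 helicase fragment of HCV | buffer or medium = MOPS pH 6.5, MgCl2, DTT, Tween20, BSA | timing = 60 min unwinding reaction at 25 °C after ATP addition | signal = Cy5 beacon fluorescence read at start and 1 h | read-out basis = % inhibition of unwinding | control set = low DMSO, high thioflavine S at 110 µM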
# PRMT1 FP inh – PRMT1 methyltransferase inhibitors, primary screen, biochemical, fluorescence polarization | Protein arginine N-methyltransferase 1 (Homo sapiens), Q99873 | inhibition, % at 2.79 µM | AID 652257, 2013 | 1.3% of 370,000 active | recombinant PRMT1, activity-based probe fluorescence polarization;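 active = inhibition above about 21% made by adding two undisclosed values, limit read from the data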
# A3A deaminase – APOBEC3A ssDNA deaminase inhibitors, primary screen, selectivity assay for APOBEC3G inhibitor project, biochemical, FAM/TAMRA oligo cleavage fluorescence; inhibition, % at 20 µM; recombinant A3A, FAM/TAMRA ssDNA deamination fluorescence; DNA dC->dU-editing enzyme APOBEC-3A (Homo sapiens), P31941; 0.41% of 330,000 active;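 active = at least 40% inhibition at 20 µM here, with at most 30% in a related deaminase screen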;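 also: plate controls were A3A with DMSO for no effect and wells lacking A3A enzyme for full effect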
# ABHD5 PLIN5 PPI – ABHD5-PLIN5 interaction inhibitors, primary screen, cell lysate, split luciferase complementation, luminescence; AID 602281, 2012; Perilipin-5 (Homo sapiens) + 1-acylglycerol-3-phosphate O-acyltransferase ABHD5 (Homo …; inhibition, % at 4 µM; Split G. princeps luciferase complementation, 4 h; 0.78% of 360,000 active;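 active = inhibition above the mean inhibition across every tested compound plus 3 SD, cut at about 22% in these data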;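 also: 0% = DMSO only wells and the 100% control is not disclosed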
# Target sequence (Q00G26 whole entry, looked up): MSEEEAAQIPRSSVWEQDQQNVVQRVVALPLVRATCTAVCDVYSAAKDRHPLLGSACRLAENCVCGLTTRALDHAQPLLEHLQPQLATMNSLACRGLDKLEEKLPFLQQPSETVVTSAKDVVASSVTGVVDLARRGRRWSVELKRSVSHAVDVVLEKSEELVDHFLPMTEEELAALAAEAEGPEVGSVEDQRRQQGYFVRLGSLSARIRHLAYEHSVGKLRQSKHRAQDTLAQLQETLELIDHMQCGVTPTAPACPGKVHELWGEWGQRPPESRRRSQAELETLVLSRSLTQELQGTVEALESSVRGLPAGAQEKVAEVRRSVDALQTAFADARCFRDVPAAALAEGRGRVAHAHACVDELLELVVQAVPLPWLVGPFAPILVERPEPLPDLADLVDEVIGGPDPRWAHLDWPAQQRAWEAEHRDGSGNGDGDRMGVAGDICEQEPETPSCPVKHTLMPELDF
# Target sequence (Q8WTS1 whole entry, looked up): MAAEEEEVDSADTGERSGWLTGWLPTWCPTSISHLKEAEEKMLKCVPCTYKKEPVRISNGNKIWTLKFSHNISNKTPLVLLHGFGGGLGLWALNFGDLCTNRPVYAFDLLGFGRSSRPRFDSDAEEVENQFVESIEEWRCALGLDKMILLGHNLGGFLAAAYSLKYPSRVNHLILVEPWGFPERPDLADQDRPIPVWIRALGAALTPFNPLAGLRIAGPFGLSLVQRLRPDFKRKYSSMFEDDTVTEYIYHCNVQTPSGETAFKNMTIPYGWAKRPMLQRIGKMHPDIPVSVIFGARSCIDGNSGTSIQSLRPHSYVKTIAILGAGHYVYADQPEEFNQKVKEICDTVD
# PRMT1 confirm – PRMT1 methyltransferase inhibitors, confirmation, biochemical, fluorescence polarization, triplicate; shares compounds with PRMT1 FP inh; recombinant His-PRMT1, activity-based probe fluorescence polarization; inhibition, % at 2.79 µM; 42% of 3,300 active;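 active = mean inhibition across replicates above the hit cutoff derived for the earlier primary screen, cut at about 22% in these data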
# * hit, by the source's call; / = not tested or not shown. Sampled rows, rich in hits. Any-hit rate of the full collection: about 2.9%.
SMILES,APOBEC3G inh,HCV core dimer,NS3 helicase inh,PRMT1 FP inh,A3A deaminase,ABHD5 PLIN5 PPI,PRMT1 confirm
COc1ccc(C2Nc3ccccc3C(=O)N2Cc2ccc(C)o2)cc1COc1c(C)cccc1C (centres undefined),/,/,/,38.7*,/,/,3.0
CCOC(=O)[C@H]1[C@H]2COc3ccccc3[C@@H]2N2C(=O)CN(Cc3ccc(C)cc3)C(=O)[C@@]12C,-8.7,/,/,50.2*,-2.1,11.9,8.4
Cc1ccc(C(=O)Nc2ncc3c(n2)CC(c2ccco2)CC3=O)cc1 (centres undefined),-8.3,2.0,6.3,33.2*,-4.2,17.5,3.6
COc1ccc(CN2CCN(c3nc4ccccc4s3)CC2)cc1,-9.8,/,22.9,-2.4,-4.1,6.9,/
COC(=O)CN(C#N)c1nc(NCc2ccccc2)nc(OC)n1,-7.1,/,6.2,63.9*,-6.6,4.6,-2.6
O=C1CC(NC23CC4CC(CC(C4)C2)C3)C(=O)N1c1ccc2c(c1)OCO2 (centres undefined),0.7,7.7,5.5,65.0*,-3.2,-6.1,13.0
Nn1c(SCC(=O)Nc2nccs2)nnc1-c1cc(-c2ccc(F)cc2)n[nH]1,/,/,/,-3.1,/,/,/
Cc1[nH]n(-c2ccccc2)c(=S)c1C=Nc1cccc([N+](=O)[O-])c1,8.5,-17.7,6.7,95.3*,-3.7,-39.5,97.9*
O=c1cc(-c2ccccc2)nc2cc(-c3ccco3)[nH]n12,-8.0,-7.2,21.1,30.3*,-6.0,-11.3,-0.5
COc1ccc(C(C#N)=C2C=CC(=NO)C=C2)cc1,15.8,3.9,-2.0,27.9*,-0.5,-14.1,5.9
O=C(Nc1ncc2c(n1)CC(c1ccco1)CC2=O)c1ccccc1 (centres undefined),3.0,-3.4,1.4,0.2,0.9,2.5,/
COCCN(C(=O)c1cc(CN2C(=O)c3ccccc3C2=O)ccc1OC)c1c(N)n(CC(C)C)c(=O)[nH]c1=O,/,/,/,2.0,/,5.8,/
CCC(C)[C@@H]1NC(=O)N(CCCN2CCCC2=O)C1=O (some centres undefined),-11.6,0.4,-6.0,-1.8,-2.2,-2.2,/
CS(=O)(=O)c1ccc(Nc2nc(C(N)Cc3ccc(Cl)cc3)cs2)cc1 (centres undefined),/,/,/,5.3,/,5.0,/
CC(C(=O)NC1C(=O)N2C(C(=O)O)=C(CSc3nnnn3C)CSC12)n1cc(Cl)cn1 (centres undefined),0.2,-3.6,17.0,30.4*,13.8,10.2,8.8
Cc1ccc(CNC(=O)CSc2nccn(-c3ccc(C)c(F)c3)c2=O)cc1,-0.6,0.8,/,36.9*,1.5,-24.0,18.8
NS(=O)(=O)c1ccc(N2C(=O)CCCC2=O)cc1,/,/,/,-3.3,/,1.9,/
O=C(O)CCc1ccc(S(=O)(=O)Nc2cc(C(F)(F)F)ccc2N2CCCC2)cc1,27.5,/,/,0.8,35.6,-1.7,/
COC(=O)C1=CN(c2cccc(OCc3ccccc3)c2)C(N)=C(C#N)C1c1cccc(F)c1 (centres undefined),/,/,/,6.2,/,-3.0,/
CN(C)/C=C1\C=C2C(=O)c3ccccc3N2C1=O,-260.2,-9.7,2.7,110.6*,-120.2,1.1,54.0*
N#Cc1c(Cl)nsc1NN,6.8,-3.4,-9.2,39.6*,3.9,-28.7,6.7
CCCCCc1c(-c2ccc(F)cc2F)ncn1CCc1ccccc1OC,/,/,/,3.8,/,1.4,/

# Screens (PubChem)
